The source made the active and inactive calls. The rule behind the calls is not given here.
Columns and labels:
[1] = system: A549; test: Induction of apoptosis in human A549 cells assessed as increase in caspase-3 activity measured up to 48 hrs in presence of gemcitabine […]; format: functional, cell-based
In short: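 A549 cells given compound, gemcitabine, or both. Apoptosis assessed by PI staining, annexin V flow cytometry, cleaved PARP immunoblot, and caspase-3 activity. For caspase-3: drugs at 10 μM for 48 h, then 1 μM NucView 488 substrate for 30 min, with 1 μM Hoechst 33342, read by plate fluorescence.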

[2] = molecular target: T1, Phospholipase D1 (Mus musculus) (UniProt Q9Z280); test: In vivo inhibition of PLD1 in male C57BL/6 mouse allografted with mouse Lewis lung carcinoma cell line assessed as increase in calreticulin expression at 10 mg/kg, po by immunofluorescence analysis; format: functional, organism-based
T1 sequence (whole entry): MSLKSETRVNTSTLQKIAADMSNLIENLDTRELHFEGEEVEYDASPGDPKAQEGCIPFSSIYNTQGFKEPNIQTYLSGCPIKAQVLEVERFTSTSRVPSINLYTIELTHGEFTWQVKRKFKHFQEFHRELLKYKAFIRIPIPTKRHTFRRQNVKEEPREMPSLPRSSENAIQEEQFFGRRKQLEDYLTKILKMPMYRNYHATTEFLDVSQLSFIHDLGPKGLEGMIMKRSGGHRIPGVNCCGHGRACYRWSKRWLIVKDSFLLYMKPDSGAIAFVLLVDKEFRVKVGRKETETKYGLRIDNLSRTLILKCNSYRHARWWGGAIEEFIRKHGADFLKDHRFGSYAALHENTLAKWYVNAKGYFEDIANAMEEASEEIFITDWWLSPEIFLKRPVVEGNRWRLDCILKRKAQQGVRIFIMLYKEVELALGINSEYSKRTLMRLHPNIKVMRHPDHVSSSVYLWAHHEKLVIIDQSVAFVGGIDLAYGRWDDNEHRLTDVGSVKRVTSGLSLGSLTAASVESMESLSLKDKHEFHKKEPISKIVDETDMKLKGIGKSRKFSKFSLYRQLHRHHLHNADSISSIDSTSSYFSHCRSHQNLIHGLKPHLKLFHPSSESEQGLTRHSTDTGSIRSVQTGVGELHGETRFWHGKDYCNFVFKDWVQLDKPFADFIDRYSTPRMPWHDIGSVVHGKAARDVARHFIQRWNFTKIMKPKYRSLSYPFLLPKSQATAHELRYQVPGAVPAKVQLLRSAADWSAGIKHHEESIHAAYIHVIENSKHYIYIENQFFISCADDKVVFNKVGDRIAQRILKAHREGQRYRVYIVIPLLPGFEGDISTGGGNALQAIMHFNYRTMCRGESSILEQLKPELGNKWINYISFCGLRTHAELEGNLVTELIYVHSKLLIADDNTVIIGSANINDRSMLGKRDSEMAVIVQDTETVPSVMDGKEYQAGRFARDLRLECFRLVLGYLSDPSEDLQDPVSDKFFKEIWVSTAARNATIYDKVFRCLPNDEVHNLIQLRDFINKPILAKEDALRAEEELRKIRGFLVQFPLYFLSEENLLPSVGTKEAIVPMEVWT

[3] = system: HCC44; test: Cytotoxicity against human HCC44 cells assessed as inhibition of cell growth incubated for 48 hrs by WST-1 assay; format: functional, cell-based; settings: HCC44, 48 h
In short: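 WST-1 viability assay. Cells seeded at 5 × 10^3 per well and incubated 24 h at 37 °C, then exposed to drug for 48 h. Absorbance read at 450 nm, in triplicate. IC50 taken as the concentration giving 50% growth inhibition versus control.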

[4] = system: Lewis lung carcinoma cell line; test: Antitumor activity against mouse Lewis lung carcinoma cell line allografted in […] male C57BL/6 mouse model assessed as increase in cell apoptosis at 10 mg/kg, po measured every other day for 3 weeks; format: functional, organism-based
[5] = molecular target: T1, Phospholipase D1 (Mus musculus); test: In vivo inhibition of PLD1 in male C57BL/6 mouse allografted with mouse Lewis lung carcinoma cell line assessed as reduction in CD24 expression at 10 mg/kg, po by immunofluorescence analysis; format: functional, organism-based

Q: Which Activity [1] does the source give for O=C(CCc1c[nH]c2ccccc12)Nc1cc(C(F)(F)F)cc(C(F)(F)F)c1 here?
A: The Activity was “Active”.

Q: What about the inhibition [2] of the same compound?
A: The inhibition was “Active”.

Q: What about the IC50 [3] of the same compound?
A: The IC50 was 22.3 µM.

Q: What about the Activity [4] of the same compound?
A: Its Activity is “Active”.

Q: And the inhibition [5]?
A: The inhibition was “Active”.

— ChEMBL document CHEMBL6134796, “Development and Evaluation of Indole-Based Phospholipase D Inhibitors for Lung Cancer Immunotherapy” (J Med Chem, 2025)
